Reference: ChEMBL document CHEMBL4376872, “Scaffold Hopping of Natural Product Evodiamine: Discovery of a Novel Antitumor Scaffold with Excellent Potency against Colon Cancer” (J Med Chem, 2020)

Experiments:
K562 = assay: Antiproliferative activity against human K562 cells assessed as reduction in cell viability incubated for 72 hrs by CCK8 assay; assay type: functional, cell-based; settings: K562, 72 h
HCT-116 [1] = assay: Induction of apoptosis in human HCT116 cells at 0.04 uM incubated for 24 hrs by annexin V-FITC and propidium iodide staining based flow cytometry (reference value: 0.86 %); assay type: functional
HCT-116 [2] = assay: Cell cycle arrest in human HCT116 cells assessed as accumulation in G2 phase at 4 nM incubated for 24 hrs by propidium iodide staining based flow cytometry (reference value: 12.52 %); assay type: functional
HCT-116 [3] = assay: Cell cycle arrest in human HCT116 cells assessed as accumulation in G1 phase at 36 nM incubated for 24 hrs by propidium iodide staining based flow cytometry (reference value: 45.18 %); assay type: functional
[4] = Toxicity in mouse xenografted with human HCT116 cells assessed as reduction in body weight at 4 mg/kg, ip bid for 21 days administration starting from 10 days after tumor cell implantation measured every 2 or 4 days till the end of the treatment period; assay type: organism-based; settings: in vivo
Outline: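 Nude mice bearing HCT116 xenografts were given intraperitoneal doses on 21 consecutive days, with n = 6 per group including an untreated control group. Body weight was recorded to assess toxicity. Data are mean ± SEM, compared with the control group by Student's t test.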

[5] = biological target: Histone-lysine N-methyltransferase EHMT2 (Homo sapiens) (UniProt Q96KQ7); assay: Inhibition of N-terminal GST-tagged recombinant human G9a (785 to 1210 residues) expressed in Escherichia coli cells using biotinylated histone H3 peptide as substrate at 5 uM incubated for 90 mins in presence of 1 uM SAM by AlphaScreen assay relative to control
[6] = biological target: Poly [ADP-ribose] polymerase 1 (Homo sapiens) (UniProt P09874); assay: Inhibition of PARP1 (unknown origin) using biotin-NAD+, NAD+ and sIDNA as substrate at 5 uM incubated for 1 hr by ELISA relative to control
Poly [ADP-ribose] polymerase 1 (Homo sapiens), sequence (P09874 whole entry): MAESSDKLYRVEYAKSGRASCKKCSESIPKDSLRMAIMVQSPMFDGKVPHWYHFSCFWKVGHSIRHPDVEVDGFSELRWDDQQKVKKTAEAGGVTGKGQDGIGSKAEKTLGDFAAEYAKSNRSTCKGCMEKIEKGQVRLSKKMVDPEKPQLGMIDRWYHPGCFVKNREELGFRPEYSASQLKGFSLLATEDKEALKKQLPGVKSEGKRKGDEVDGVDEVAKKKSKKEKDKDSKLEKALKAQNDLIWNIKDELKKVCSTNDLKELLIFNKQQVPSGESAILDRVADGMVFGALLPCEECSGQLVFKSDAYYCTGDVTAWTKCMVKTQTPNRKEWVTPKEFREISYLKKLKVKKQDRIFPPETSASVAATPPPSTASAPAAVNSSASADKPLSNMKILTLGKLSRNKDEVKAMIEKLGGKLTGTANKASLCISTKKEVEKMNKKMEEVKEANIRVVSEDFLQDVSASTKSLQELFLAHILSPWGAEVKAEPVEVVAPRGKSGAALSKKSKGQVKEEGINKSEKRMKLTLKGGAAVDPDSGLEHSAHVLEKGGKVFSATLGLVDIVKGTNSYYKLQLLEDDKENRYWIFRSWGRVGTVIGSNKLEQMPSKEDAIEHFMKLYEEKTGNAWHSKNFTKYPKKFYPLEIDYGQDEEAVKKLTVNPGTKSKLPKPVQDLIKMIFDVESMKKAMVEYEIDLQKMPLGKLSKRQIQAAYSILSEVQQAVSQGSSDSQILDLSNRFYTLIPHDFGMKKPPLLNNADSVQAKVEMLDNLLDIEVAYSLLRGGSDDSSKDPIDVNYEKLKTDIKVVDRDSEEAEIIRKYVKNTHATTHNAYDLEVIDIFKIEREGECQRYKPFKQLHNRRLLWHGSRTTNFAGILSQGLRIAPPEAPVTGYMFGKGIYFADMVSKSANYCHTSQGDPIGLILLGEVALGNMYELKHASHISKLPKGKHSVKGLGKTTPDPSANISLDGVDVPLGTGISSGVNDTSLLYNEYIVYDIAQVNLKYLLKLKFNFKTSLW

[7] = biological target: Poly [ADP-ribose] polymerase 2 (Homo sapiens) (UniProt Q9UGN5); assay: Inhibition of PARP2 (unknown origin) using biotin-NAD+, NAD+ and sIDNA as substrate at 5 uM incubated for 1 hr by ELISA relative to control
Poly [ADP-ribose] polymerase 2 (Homo sapiens), sequence (Q9UGN5 whole entry): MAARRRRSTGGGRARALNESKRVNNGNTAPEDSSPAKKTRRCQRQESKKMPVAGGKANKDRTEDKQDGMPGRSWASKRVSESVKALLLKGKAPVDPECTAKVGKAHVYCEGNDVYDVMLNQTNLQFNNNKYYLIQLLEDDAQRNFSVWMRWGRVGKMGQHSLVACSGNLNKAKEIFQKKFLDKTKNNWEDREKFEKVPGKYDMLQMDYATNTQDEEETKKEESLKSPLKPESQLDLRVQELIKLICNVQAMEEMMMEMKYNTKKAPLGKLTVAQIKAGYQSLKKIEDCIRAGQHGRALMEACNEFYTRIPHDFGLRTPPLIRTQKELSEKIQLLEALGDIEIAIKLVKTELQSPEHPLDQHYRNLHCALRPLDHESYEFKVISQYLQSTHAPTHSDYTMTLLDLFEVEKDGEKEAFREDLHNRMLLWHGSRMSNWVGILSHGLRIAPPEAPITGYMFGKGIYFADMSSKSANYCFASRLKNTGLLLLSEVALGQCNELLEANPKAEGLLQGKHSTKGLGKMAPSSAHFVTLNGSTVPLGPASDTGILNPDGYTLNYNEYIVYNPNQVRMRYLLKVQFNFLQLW

[8] = biological target: Lysine-specific demethylase 6B (Homo sapiens) (UniProt O15054); assay: Inhibition of JMJD3 (unknown origin) using biotinylated histone H3 peptide as substrate at 5 uM incubated for 60 mins by AlphaScreen assay relative to control
Lysine-specific demethylase 6B (Homo sapiens), sequence (O15054 whole entry): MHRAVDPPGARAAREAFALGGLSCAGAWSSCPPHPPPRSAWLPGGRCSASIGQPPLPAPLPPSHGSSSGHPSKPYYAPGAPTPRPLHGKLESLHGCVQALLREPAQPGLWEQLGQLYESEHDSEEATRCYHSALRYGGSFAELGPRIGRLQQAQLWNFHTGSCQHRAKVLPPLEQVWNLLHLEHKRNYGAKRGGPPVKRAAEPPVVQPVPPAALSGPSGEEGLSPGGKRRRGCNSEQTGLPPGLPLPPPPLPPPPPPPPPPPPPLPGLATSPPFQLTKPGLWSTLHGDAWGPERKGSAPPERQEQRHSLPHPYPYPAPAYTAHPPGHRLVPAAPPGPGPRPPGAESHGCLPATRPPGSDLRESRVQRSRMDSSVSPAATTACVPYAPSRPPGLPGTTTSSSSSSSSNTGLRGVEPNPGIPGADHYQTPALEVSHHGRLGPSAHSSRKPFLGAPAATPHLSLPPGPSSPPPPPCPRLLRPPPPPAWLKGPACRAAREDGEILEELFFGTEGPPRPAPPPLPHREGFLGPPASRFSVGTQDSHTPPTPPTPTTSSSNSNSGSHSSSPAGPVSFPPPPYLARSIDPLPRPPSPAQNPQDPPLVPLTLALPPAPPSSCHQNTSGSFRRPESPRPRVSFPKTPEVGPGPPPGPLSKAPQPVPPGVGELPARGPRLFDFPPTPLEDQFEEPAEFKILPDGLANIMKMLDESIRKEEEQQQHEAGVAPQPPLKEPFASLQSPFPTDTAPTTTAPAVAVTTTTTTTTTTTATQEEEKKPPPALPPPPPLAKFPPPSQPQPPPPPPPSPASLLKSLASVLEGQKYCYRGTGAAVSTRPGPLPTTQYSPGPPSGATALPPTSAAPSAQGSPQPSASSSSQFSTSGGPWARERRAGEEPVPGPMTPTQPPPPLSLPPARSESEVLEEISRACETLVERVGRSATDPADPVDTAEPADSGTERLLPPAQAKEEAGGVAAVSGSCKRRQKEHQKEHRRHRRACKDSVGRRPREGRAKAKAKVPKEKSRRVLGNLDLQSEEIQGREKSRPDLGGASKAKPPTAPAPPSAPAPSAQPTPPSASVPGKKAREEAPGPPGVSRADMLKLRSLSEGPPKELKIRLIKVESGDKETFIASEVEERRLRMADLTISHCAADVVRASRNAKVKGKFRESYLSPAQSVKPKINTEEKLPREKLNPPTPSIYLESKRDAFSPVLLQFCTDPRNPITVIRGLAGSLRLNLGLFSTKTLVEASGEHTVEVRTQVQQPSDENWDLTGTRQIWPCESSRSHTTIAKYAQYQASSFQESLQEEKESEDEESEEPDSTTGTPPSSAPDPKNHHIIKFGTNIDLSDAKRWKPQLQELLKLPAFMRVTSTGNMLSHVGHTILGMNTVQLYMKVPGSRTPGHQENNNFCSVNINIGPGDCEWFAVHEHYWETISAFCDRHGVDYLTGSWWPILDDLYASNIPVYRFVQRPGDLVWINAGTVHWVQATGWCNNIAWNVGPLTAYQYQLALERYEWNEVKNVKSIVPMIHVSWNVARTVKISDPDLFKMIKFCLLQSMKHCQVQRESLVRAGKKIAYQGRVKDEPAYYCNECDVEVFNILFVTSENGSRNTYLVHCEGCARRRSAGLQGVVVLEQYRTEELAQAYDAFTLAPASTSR

[9] = biological target: DNMT3A2/3L complex (Homo sapiens) (UniProt Q9Y6K1+Q9UJW3); assay: Inhibition of DNMT3a/3L (unknown origin) using poly(dIdC) as substrate at 5 uM incubated for 3 hrs in presence of 20 uM SAM by fluorescence analysis; assay type: protein-complex assay
DNMT3A2/3L complex (Homo sapiens), sequence (Q9UJW3 whole entry, looked up): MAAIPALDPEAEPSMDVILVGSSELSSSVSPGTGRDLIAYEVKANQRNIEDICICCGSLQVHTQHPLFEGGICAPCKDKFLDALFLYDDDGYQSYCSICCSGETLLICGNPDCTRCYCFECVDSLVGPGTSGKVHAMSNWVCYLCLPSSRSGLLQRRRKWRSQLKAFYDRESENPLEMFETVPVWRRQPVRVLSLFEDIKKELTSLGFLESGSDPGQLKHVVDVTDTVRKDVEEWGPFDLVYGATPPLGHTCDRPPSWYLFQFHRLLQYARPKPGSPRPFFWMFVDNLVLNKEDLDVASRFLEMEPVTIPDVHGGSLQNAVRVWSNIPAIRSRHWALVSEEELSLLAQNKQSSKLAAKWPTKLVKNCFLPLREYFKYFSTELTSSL
DNMT3A2/3L complex (Homo sapiens), sequence (Q9Y6K1 whole entry, looked up): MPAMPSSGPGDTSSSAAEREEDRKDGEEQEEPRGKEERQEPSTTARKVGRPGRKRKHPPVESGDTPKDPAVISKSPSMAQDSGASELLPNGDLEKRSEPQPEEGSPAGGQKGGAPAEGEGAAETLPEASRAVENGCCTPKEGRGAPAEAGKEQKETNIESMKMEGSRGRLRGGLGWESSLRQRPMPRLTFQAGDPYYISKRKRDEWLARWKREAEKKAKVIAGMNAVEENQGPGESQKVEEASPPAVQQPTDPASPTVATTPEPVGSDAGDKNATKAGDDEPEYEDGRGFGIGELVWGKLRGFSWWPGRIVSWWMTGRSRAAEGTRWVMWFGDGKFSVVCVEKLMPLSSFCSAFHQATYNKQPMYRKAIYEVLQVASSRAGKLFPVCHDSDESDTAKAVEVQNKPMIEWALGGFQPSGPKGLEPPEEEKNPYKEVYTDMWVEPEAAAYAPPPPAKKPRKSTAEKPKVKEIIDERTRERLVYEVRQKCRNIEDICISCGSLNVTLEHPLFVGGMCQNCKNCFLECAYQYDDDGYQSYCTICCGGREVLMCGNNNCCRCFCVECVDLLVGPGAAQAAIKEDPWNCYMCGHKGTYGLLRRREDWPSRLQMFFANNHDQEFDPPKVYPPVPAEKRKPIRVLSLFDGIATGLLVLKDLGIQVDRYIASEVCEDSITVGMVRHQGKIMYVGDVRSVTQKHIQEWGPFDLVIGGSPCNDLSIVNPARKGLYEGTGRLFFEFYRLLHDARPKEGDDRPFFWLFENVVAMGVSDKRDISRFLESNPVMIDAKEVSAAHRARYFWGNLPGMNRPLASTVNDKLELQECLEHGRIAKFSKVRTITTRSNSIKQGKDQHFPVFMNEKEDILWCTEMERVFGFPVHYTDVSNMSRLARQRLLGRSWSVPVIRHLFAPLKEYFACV

[10] = biological target: N-lysine methyltransferase KMT5A (Homo sapiens) (UniProt Q9NQR1); assay: Inhibition of SET8 (unknown origin) using plate-coated histone as substrate at 5 uM incubated for 90 mins in presence of 10 uM SAM by AlphaScreen assay relative to control
N-lysine methyltransferase KMT5A (Homo sapiens), sequence (Q9NQR1 whole entry, the tested form may be a part): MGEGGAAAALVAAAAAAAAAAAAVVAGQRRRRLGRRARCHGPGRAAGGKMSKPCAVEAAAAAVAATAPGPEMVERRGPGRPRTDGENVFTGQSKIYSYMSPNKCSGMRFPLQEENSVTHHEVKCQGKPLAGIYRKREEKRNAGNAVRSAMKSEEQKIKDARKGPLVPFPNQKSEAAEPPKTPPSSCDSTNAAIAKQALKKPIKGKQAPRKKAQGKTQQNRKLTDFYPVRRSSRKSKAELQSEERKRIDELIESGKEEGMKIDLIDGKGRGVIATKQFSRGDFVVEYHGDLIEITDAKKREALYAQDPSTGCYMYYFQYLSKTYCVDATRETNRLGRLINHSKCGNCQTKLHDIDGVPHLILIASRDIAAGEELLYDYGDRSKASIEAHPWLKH

[11] = biological target: Histone deacetylase 3/Nuclear receptor corepressor 2 (HDAC3/NCoR2) (Homo sapiens) (UniProt O15379+Q9Y618); assay: Inhibition of C-terminal His-tagged recombinant human HDAC3 (1 to 428 residues)/N-terminal GST-tagged recombinat human NCoR2 (395 to 489 residues) co-expressed in baculovirus infected Sf9 cells using histone peptide 3 as substrate at 5 uM incubated for 30 mins by fluorescence analysis
[12] = system: Tyrosine-protein kinase ABL1 (Homo sapiens), P00519 [T315I]; assay: Inhibition of Abl T315I mutant (unknown origin) using Abltide as substrate at 5 uM incubated for 40 mins in presence of 10 uM ATP by kiase-Glo luminescence assay relative to control
[13] = biological target: Epidermal growth factor receptor (Homo sapiens) (UniProt P00533); assay: Inhibition of EGFR (unknown origin) using poly (Glu, Tyr) as substrate at 5 uM incubated for 40 mins in presence of 10 uM ATP by kiase-Glo luminescence assay relative to control

IC50 (K562): < 3 nM
inhibition [5]: < 20%
inhibition [6]: < 20%
inhibition [7]: < 20%
inhibition [8]: < 20%
inhibition [9]: < 20%
inhibition [10]: < 20%
inhibition [11]: < 20%
inhibition [12]: < 20%
inhibition [13]: < 20%
Compound: COc1ccc2c(c1)cc1n2CCN2C(=O)c3cc(F)ccc3N(C)C12 (centres undefined)
Activity (HCT-116 [1]): 32.52%
Activity (HCT-116 [2]): 17.73%
Activity (HCT-116 [3]): 1.02%
Activity [4]: Non-Toxic
